Assay outcomes deposited in PubChem BioAssay by several laboratories.
A selection: hits, their analogues and other compounds. The true share with any hit is near 8.9%.
b-catenin transl – modulators of beta-catenin nuclear translocation; 190,000 tested, 0.3% active; HeLa beta-catenin nuclear translocation, immunofluorescence imaging; nuclear translocation activity, % at 5 µM; AID 1665;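 active = nuclear translocation activity above 50% at 5 µM, with a well cell count of 50 or more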;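 note: per-cell ratio of nuclear to cytoplasmic median beta-catenin stain intensity; plate controls were DMSO negative control for no effect and GSK-3 inhibitor IX positive control for full effect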
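System: Human HeLa cells, endogenous beta-catenin | Compound dosing: 5 µM primary, 0.02–20 µM confirmation | Timing: 24 h compound exposure at 37°C, 5% CO2 | Measured by: Fluorescence imaging of beta-catenin antibody stain plus DAPI | Read-out basis: % activation of per-cell nuclear versus cytoplasmic median beta-catenin signal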
MT stabilizer – stabilizes microtubules in HeLa cells. HeLa tubulin immunostaining HCS, 24 h; share of cells brighter than vehicle mean+2SD. % tubulin-high responders, % at 10 µM. 200,000 tested, 0.83% active. AID 2205;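 active = plate Z-score above 3 for both tubulin-high and condensed-nucleus cell shares, with cell loss under 80%, at 10 µM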;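 note: anti alpha tubulin signal scored within the nucleus-defined area of each cell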
HSV replic up – increases HSV replication in cells; HSV replication augmentation in cells, fold increase; maximum fold increase; 220,000 tested, 0.005% active; in the data active = maximum fold increase above about 1.5; tested in PC3 cells
Lmaj promast – Leishmania major promastigote growth inhibition; Leishmania major promastigotes, resazurin fluorescence viability; inhibition, % at 10 µM; 200,000 tested, 9% active; AID 1063; in the data active = inhibition above about 50%;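 note: promastigotes grown with compound for 44 hours at 28 °C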
Dynein cargo inh – dynein cargo transport inhibition. 3617.4 mouse cells, GR-EGFP nuclear translocation imaging; test concentration mostly 20 µM; stimulated with dexamethasone, 1 µM; hits give low values. z-score, hits read low. 220,000 tested, 0.47% active. AID 1381;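 active = plate z-score of nuclear minus cytoplasmic receptor signal below a set negative limit, without overly bright fluorescence or cell loss, cut at about -3.5 in these data, passing the limit was not always enough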;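 note: z-score of nuclear minus cytoplasmic ring GR-EGFP intensity difference per well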
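Buffer or medium – tet-free medium with charcoal-stripped serum · Signal – automated 10x imaging of fixed Hoechst-stained cells · Also added – dexamethasone agonist, 1.0 µM final, for 30 min · Incubation – induction 48 h, compound 1 h, agonist 30 min · Read-out – GR-EGFP nuclear translocation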
An asterisk follows results filed as active; i = inactive; . = no result given.

SMILES | b-catenin transl | MT stabilizer | HSV replic up | Lmaj promast | Dynein cargo inh
O=C1c2ccccc2C(=O)c2[nH]cnc21 | -3.9 | . | i | . | 0.451
O=C(Nc1nc(NC(=O)c2ccco2)n(-c2ccccc2)n1)c1ccccc1 | 0.9 | 1.3 | i | 99.9* | -0.398
CCOC(=O)C1(CCCc2ccccc2)CCN(Cc2cn(CC)nc2C)CC1 | 3.6 | 2.8 | i | 84.3* | -1.85
COc1ccc(N2CCN(CCCNC(=O)C3(S(=O)(=O)c4ccc(Cl)cc4)CC3)CC2)cc1 | . | 4.7 | . | -11.8 | -0.0572
Cc1cccc(NC(=O)C2CCN(S(=O)(=O)c3c(C)noc3/C=C/c3ccco3)CC2)n1 | -4.1 | 3.7 | i | 98.7* | 0.68
CC(C)(C)C1CCC(OCC(O)CN2CCCC2)CC1 (centres undefined) | -0.4 | 4.2 | i | 99.8* | 0.269
O=C(O)CCCC(=O)Nc1ccc(OCc2nc3ccccc3s2)cc1 | 0.9 | 3.6 | i | -4.6 | -0.146
CC1CN(c2nc(-c3ccccc3)nc3ccccc23)CC(C)O1 (centres undefined) | . | 3.2 | i | 12.5 | 0.105
CC12CC3CC(C)(C1)CC(NCc1ccncc1)(C3)C2 | -1.7 | 4.6 | i | 82.5* | 0.26
N/C(Cc1ccc([N+](=O)[O-])cc1)=N\OC(=O)c1ccccc1Br | 4.2 | 1.8 | i | 94.2* | -0.334
Cn1c(=O)c2c(nc(NN=C3CCCC3)n2C)n(C)c1=O | 0.6 | . | i | . | 0.327
Cc1cc(N2CCN(C)CC2)nc2ccc(NC(=S)N3CCCCCC3)cc12 | -1.8 | 0.1 | i | 22.2 | -0.668
CCOC(=O)c1c(C)nc2sc3c(=O)n(-c4ccc(C(C)=O)cc4)nnc3c2c1-c1ccc(Cl)cc1 | -0.6 | 2.8 | i | 54.2* | 0.57
CCC(=O)NC(=S)Nc1cccc(-c2nc3ncccc3o2)c1 | -0.9 | 4.8 | i | 2.5 | 3.09
O=C(/C=C/c1cccc([N+](=O)[O-])c1)Nc1ccc(Cl)cn1 | 2.8 | 10.1* | i | 1.9 | 0.661
FC(F)Oc1ccc(NC(=S)NCc2nc3ccccc3[nH]2)cc1 | 0.0 | 2.6 | i | 8.2 | 1.8
CC12CN(C(=O)c3ccc([N+](=O)[O-])cc3)CC(C)(CN(C(=O)c3ccc([N+](=O)[O-])cc3)C1)C2=O | -2.4 | . | i | . | 0.819
Cc1c(N2C(=O)CS/C2=N\N=C\c2ccc(Cl)cc2)c(=O)n(-c2ccccc2)n1C | -1.9 | 2.5 | i | 76.9* | 0.997
CCN(CC)S(=O)(=O)c1cccc(NC(=O)c2cc(-c3cccs3)nn2-c2ccccc2)c1 | 0.4 | 2.0 | i | 97.7* | -0.777
CCC1CCCN1Cn1cnc2c([nH]c3ccc(C)cc32)c1=O (centres undefined) | 0.1 | 4.5 | i | 18.5 | -0.538
CCCCCc1ccc(OCCOCCn2c[n+](C)c3ccccc32)c(CCCCC)c1 | -1.4 | 78.8 | i | 100.8* | -5.56
Cc1cc(C)c(NC(=S)N2CCC(N(C)CC3CCCO3)CC2)c(C)c1 (centres undefined) | -0.4 | 2.4 | i | 27.5 | 2.2
O=C(CN(CCc1ccccc1)C(=O)Cn1nnc(-c2cccs2)n1)NCc1ccco1 | -2.2 | 4.4 | i | 5.5 | 3.86
CCCCn1nc2cc(C(=O)NCCCCc3ccccc3)ccc2c1OCC | 1.6 | 8.5 | i | 72.6* | -0.457
CNC(=O)C1CC(=O)N(CCCc2ccccc2)C(=Nc2ccccc2)S1 (centres undefined) | . | 1.1 | i | 55.3* | -0.469
SMILES | b-catenin transl | MT stabilizer | HSV replic up | Lmaj promast | Dynein cargo inh
Cc1ccc(-n2c(C)nn(Cc3ccc([N+](=O)[O-])cc3)c2=O)cc1 | -3.4 | 4.1 | i | -8.1 | -0.254
CCOC(=O)Nc1nc(-c2ccccc2)c(C(=O)c2ccc(Cl)cc2)s1 | 182.3* | 9.4 | i | 3.8 | 0.59
O=C1CCC(C(=O)NCCCn2ccnc2)N1 (centres undefined) | -1.3 | 5.3 | i | 66.0* | 2.18
CC(C)(C)NC(=O)CN(Cc1ccc2c(c1)OCO2)C(=O)CCC(=O)Nc1nccs1 | 3.2 | 1.3 | i | -0.5 | 0.97
Cc1ccc(NC(=O)CSc2nnc(-c3ccco3)c(-c3ccco3)n2)cc1 | 96.8* | 29.2* | i | 95.9* | -0.591
Oc1ccccc1Nc1nc(NCc2ccccc2)c2ccccc2n1 | 1.8 | 3.0 | i | 100.4* | -0.124
Cc1ccc2cc(C(c3nnnn3Cc3ccccc3)N3CCN(c4ccccc4)CC3)c(=O)[nH]c2c1 (centres undefined) | -4.8 | 5.4 | i | 93.3* | -0.341
CCCNCC1C(Oc2ccc(Cl)cc2Cl)C(=O)N1c1cccc(C)c1C (centres undefined) | 0.1 | 2.7 | i | 71.7* | -0.466
COc1ccc(N=Nc2ccc(O)c3ncccc23)cc1 | 5.8 | . | i | . | 2.27
CCCc1nnc(NC(=O)CN2CCN(C)CC2)s1 | -5.3 | 1.9 | i | 3.4 | 0.296
COc1ccc(N2CCN(C(=O)Cn3nnc(-c4ccc(N(C)C)cc4)n3)CC2)cc1 | . | 2.6 | i | -4.3 | 0.988
COc1ccccc1C(=O)NCC1CCN(c2ccc(S(=O)(=O)N3CCOCC3)cc2)CC1 | . | 0.8 | i | 99.6* | 0.472
COc1ccc(Cn2c(O)c(C=Nc3ccc(O)cc3)c3ccccc3c2=O)cc1 | -1.4 | 1.0 | i | 94.1* | -0.488
Cc1ccc(OCCCCn2c(CO)nc3ccccc32)cc1 | -1.2 | 2.4 | . | 56.1* | -0.722
CCCc1[nH][nH]c(=O)c1C(c1ccc(Br)cc1)C(C#N)C#N (centres undefined) | -2.3 | 3.2 | i | 50.3* | -0.654
COc1cc(C(C[N+](=O)[O-])c2c(-c3ccccc3)cc3ccccn23)cc(OC)c1OC (centres undefined) | -2.0 | 3.5 | . | 92.6* | -2.93
Cc1cccc(NC(=O)CN2C(=S)NC(C)(C)CC2C)c1 (centres undefined) | 1.2 | 4.1 | i | 54.3* | 1.29
Cc1ccc2c(c1)CCCN2C(=O)Nc1ccc2c(c1)OCO2 | . | 2.6 | i | 5.0 | 1.27
COc1ccc(-c2cc(-c3ccccc3)c(C#N)c(S(C)(=O)=O)n2)cc1 | . | 5.2 | i | 97.6* | -1.62
O=C(c1ccccc1F)N1CCC(N2CCCCCC2)CC1 | 3.9 | 5.3 | i | 72.8* | 1.63
Nc1ccc(C(=O)OCc2nc3cc4ccccc4cc3[nH]2)cc1 | 4.6 | 6.4 | i | 62.6* | -0.404
Cc1ccc(OCC(=O)c2ccc3c(c2)CCCC3)cc1C | -0.7 | 1.8 | i | -3.0 | 0.262
Cn1cc(/C=C/C(=O)c2ccccc2)c2ccccc21 | 0.0 | . | i | . | -0.371
COc1ccc(/C=N/OCC(=O)NCC(C)C)c(OC)c1 | -5.7 | 5.3 | i | 3.9 | -0.768
COc1cc(/C=N/Nc2nc(N3CCCC3)nc(N3CCCC3)n2)ccc1O | 1.8 | 0.9 | i | 97.0* | 1.62
CCCn1nc(NC(=O)C2CCCO2)c2cc3cccc(C)c3nc21 (centres undefined) | -0.3 | . | i | . | 0.103
COc1cc(OC)c2c(=O)c(OC)c(-c3ccc(OC)c(OC)c3)oc2c1 | -1.8 | 1.9 | i | 5.1 | -0.128
OCCCc1nc2n(n1)C(c1cccs1)C=C(c1ccc(Br)cc1)N2 (centres undefined) | -2.8 | 2.0 | . | 1.7 | -0.685
